From ChEMBL document CHEMBL3774312, “5-Substituted 3-isopropyl-7-[4-(2-pyridyl)benzyl]amino-1(2)H-pyrazolo[4,3-d]pyrimidines with anti-proliferative activity as potent and selective inhibitors of cyclin-dependent kinases” (Eur J Med Chem, 2016)
Active and inactive are the calls of the source. The calls are words filed in the database; no cut-off is given here.

Legend:
[1] = biological target: Cyclin-dependent kinase 2/cyclin E1 (Homo sapiens, UniProt P24941); test: Inhibition of CDK2/Cyclin E (unknown origin) expressed in sf9 cells using histone H1 as substrate in presence of [gamma33P]-ATP; type: cell-based
[2] = Cytotoxicity against human G361 cells assessed as reduction in cell viability after 72 hrs by calcein AM staining based fluorescence assay; type: functional; settings: G-361, 72 h
Method in brief: (§1)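 Cells were grown in DMEM with 10% FBS, penicillin and streptomycin at 37 °C in 5% CO2. Three doses were tested in triplicate for 72 h.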

K562 = test: Cytotoxicity against human K562 cells assessed as reduction in cell viability after 72 hrs by calcein AM staining based fluorescence assay; type: functional; settings: K562, 72 h; method in brief: as §1
[3] = (§2) Cytotoxicity against human HCT116 cells assessed as reduction in cell viability after 72 hrs by calcein AM staining based fluorescence assay; type: functional; settings: HCT-116, 72 h
Method in brief: (§3)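 Cells were grown in DMEM with 10% FBS, penicillin and streptomycin at 37 °C in 5% CO2. Three doses were tested in triplicate for 72 h. Live cells were read by Calcein AM fluorescence at 485/538 nm.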

MCF7 [4] = test: Cytotoxicity against human MCF7 cells assessed as reduction in cell viability after 72 hrs by calcein AM staining based fluorescence assay; type: functional; settings: for IC50: MCF7, 72 h; method in brief: as §1
[5] = biological target: Cyclin-dependent kinase 5 (Homo sapiens, UniProt Q00535); test: Inhibition of CDK5 (unknown origin) using histone H1 as substrate in presence of [gamma33P]-ATP
Cyclin-dependent kinase 5, sequence (Q00535 whole entry): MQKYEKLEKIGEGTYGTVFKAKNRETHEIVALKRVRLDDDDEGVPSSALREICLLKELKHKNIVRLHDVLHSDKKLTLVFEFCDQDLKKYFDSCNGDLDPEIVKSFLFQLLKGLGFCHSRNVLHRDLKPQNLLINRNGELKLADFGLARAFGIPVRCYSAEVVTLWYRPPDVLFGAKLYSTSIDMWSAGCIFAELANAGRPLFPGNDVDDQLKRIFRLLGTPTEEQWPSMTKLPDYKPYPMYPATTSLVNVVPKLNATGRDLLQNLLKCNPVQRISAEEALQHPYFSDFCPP

MCF7 [6] = test: Cell cycle arrest in BrdU pulse-labelled human MCF7 cells assessed as accumulation at late S phase at 8 to […] after 24 hrs by propidium iodide staining based flow cytometry; type: functional
MCF7 [7] = test: Cell cycle arrest in BrdU pulse-labelled human MCF7 cells assessed as accumulation at late G2/M phase at 8 to […] after 24 hrs by propidium iodide staining based flow cytometry; type: functional
MCF7 [8] = test: Cell cycle arrest in BrdU pulse-labelled human MCF7 cells assessed as accumulation at subG1 phase at 8 to […] after 24 hrs by propidium iodide staining based flow cytometry; type: functional
HCT-116 = test: as §2; type: functional; method in brief: as §3
MCF7 [9] = test: Cell cycle arrest in BrdU pulse-labelled human MCF7 cells assessed as decrease in cells at S phase at 8 to […] after 24 hrs by propidium iodide staining based flow cytometry; type: functional
[10] = biological target: Cyclin-dependent kinase 2 (Homo sapiens) (UniProt P24941); test: Inhibition of CDK2 in human G361 cells assessed as reduction in phosphorylation of RNA polymerase 2 at C-terminus at 15 uM incubated for 0.5 to 24 hrs by immunoblotting analysis; type: cell-based; settings: G-361
Method in brief: (§4)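 Treated G361 cells were lysed in Laemmli buffer, run on SDS-PAGE and blotted to nitrocellulose. Blots were probed overnight with antibodies to RNA polymerase II phosphorylated at S5 and S2, and to total RNA polymerase II (ARNA-3). Peroxidase secondaries were then applied and signal was detected by ECL with a CCD camera.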

G-361 [11] = test: Induction of apoptosis in human G361 cells assessed as caspase3 activation using Ac-DEVD-AMC as substrate at 5 times IC50 preincubated for 24 hrs followed by substrate addition measured after 3 hrs by fluorescence assay; type: functional, cell-based
G-361 [12] = test: Induction of apoptosis in human G361 cells assessed as caspase7 activation using Ac-DEVD-AMC as substrate at IC50 preincubated for 24 hrs followed by substrate addition measured after 3 hrs by fluorescence assay; type: functional, cell-based
G-361 [13] = test: Induction of apoptosis in human G361 cells assessed as caspase3 activation using Ac-DEVD-AMC as substrate at IC50 preincubated for 24 hrs followed by substrate addition measured after 3 hrs by fluorescence assay; type: functional, cell-based
[14] = biological target: Cyclin-dependent kinase 2 (Homo sapiens) (UniProt P24941); test: Inhibition of CDK2 in human G361 cells assessed as reduction in phosphorylation of RNA polymerase 2 at C-terminus at 1.5 to 15 uM incubated for 24 hrs by immunoblotting analysis; type: cell-based; settings: G-361; method in brief: as §4
G-361 [15] = test: Induction of apoptosis in human G361 cells assessed as caspase7 activation using Ac-DEVD-AMC as substrate at 5 times IC50 preincubated for 24 hrs followed by substrate addition measured after 3 hrs by fluorescence assay; type: functional, cell-based
MCF7 [16] = test: Cell cycle arrest in BrdU pulse-labelled human MCF7 cells assessed as accumulation at late G2/M phase at 8 to 250 nM after 24 hrs by propidium iodide staining based flow cytometry; type: functional
MCF7 [17] = test: Cell cycle arrest in BrdU pulse-labelled human MCF7 cells assessed as accumulation at subG1 phase at 8 to 250 nM after 24 hrs by propidium iodide staining based flow cytometry; type: functional
MCF7 [18] = test: Cell cycle arrest in BrdU pulse-labelled human MCF7 cells assessed as accumulation at late S phase at 8 to 250 nM after 24 hrs by propidium iodide staining based flow cytometry; type: functional
MCF7 [19] = test: Cell cycle arrest in BrdU pulse-labelled human MCF7 cells assessed as decrease in cells at S phase at 8 to 250 nM after 24 hrs by propidium iodide staining based flow cytometry; type: functional

Compound `CSc1nc(NCc2ccc(-c3ccccn3)cc2)c2[nH]nc(C(C)C)c2n1` has an IC50 [1] of 48 nM, an IC50 [2] of 1400 nM and an IC50 (K562) of 778 nM. The IC50 [3] was 2800 nM and the IC50 (MCF7 [4]) was 819 nM.

For `CC(C)c1n[nH]c2c(NCc3ccc(-c4ccccn4)cc3)nc(N3CCN(CCO)CC3)nc12`, the IC50 [1] was 132 nM, the IC50 [2] was 181 nM and the IC50 (K562) was 145 nM. For the same compound, the IC50 [3] was 350 nM and the IC50 (MCF7 [4]) was 195 nM.

`CC(C)c1n[nH]c2c(NCc3ccc(-c4ccccn4)cc3)nc(NCCN)nc12` showed an IC50 [1] of 18 nM, an IC50 [2] of 230 nM and an IC50 [5] of 8 nM. For the same compound, the IC50 (K562) was 63 nM, the IC50 [3] was 227 nM and the IC50 (MCF7 [4]) was 62 nM.

With `CC[C@H](CO)Nc1nc(NCc2ccccc2)c2ncn(C(C)C)c2n1` [SELICICLIB] the IC50 [3] was 14400 nM and the IC50 (MCF7 [4]) was 12200 nM.

For `CC(C)c1n[nH]c2c(NCc3ccc(-c4ccccn4)cc3)nc(NCc3ccc(-c4ccccn4)cc3)nc12`, the IC50 [1] was 1450 nM, the IC50 [2] was 3610 nM and the IC50 [5] was 3600 nM. The IC50 (K562) was 2540 nM, the IC50 [3] was 7320 nM and the IC50 (MCF7 [4]) was 2380 nM.

Work on `CC(C)c1n[nH]c2c(NCc3ccc(-c4ccccn4)cc3)nc(N3CCCCC3CCO)nc12` (stereo not drawn) yielded an IC50 [1] of 24 nM, an IC50 [2] of 204 nM and an IC50 [5] of 37 nM. The IC50 (K562) was 165 nM, the IC50 [3] was 142 nM and the IC50 (MCF7 [4]) was 133 nM.

For `CCC(CO)Nc1nc(NCc2ccc(-c3ccccn3)cc2)c2[nH]nc(C(C)C)c2n1` (stereo not drawn), the IC50 [1] was 54 nM, the IC50 [2] was 67 nM and the Activity (MCF7 [6]) was “Active”. For the same compound, the Activity (MCF7 [7]) was “Active”, the Activity (MCF7 [8]) was “Active” and the IC50 [3] was 110 nM. For the same compound, the Activity (HCT-116) was “Dose-dependent effect”, the Activity (MCF7 [9]) was “Active” and the Activity (MCF7 [4]) was “Dose-dependent effect”. For the same compound, the IC50 (MCF7 [4]) was 53 nM.

Compound `CC(C)c1n[nH]c2c(NCc3ccc(-c4ccccn4)cc3)nc(S(C)(=O)=O)nc12` has an IC50 [1] of 70 nM, an IC50 [2] of 793 nM and an IC50 (K562) of 640 nM. For the same compound, the IC50 [3] was 1140 nM and the IC50 (MCF7 [4]) was 460 nM.

In the case of `CC(C)c1n[nH]c2c(NCc3ccc(-c4ccccn4)cc3)nc(N[C@H]3CC[C@H](N)CC3)nc12`, the inhibition [10] is reported as “Active”, the Activity (G-361 [11]) is reported as “Active” and the IC50 [1] is reported as 96 nM. For the same compound, the IC50 [2] was 745 nM, the Activity (G-361 [12]) was “Active” and the Activity (G-361 [13]) was “Active”. The inhibition [14] was “Active”, the Activity (G-361 [15]) was “Active” and the IC50 (K562) was 593 nM. It also gave an IC50 [3] of 720 nM and an IC50 (MCF7 [4]) of 474 nM.

In the case of `CC(C)c1n[nH]c2c(NCc3ccc(-c4ccccn4)cc3)nc(NCC(O)CN)nc12` (stereo not drawn), the IC50 [1] is reported as 51 nM, the IC50 [2] is reported as 1020 nM and the Activity (MCF7 [16]) is reported as “Active”. The Activity (MCF7 [17]) was “Active”, the Activity (MCF7 [18]) was “Active” and the IC50 [5] was 17 nM. For the same compound, the IC50 (K562) was 700 nM, the IC50 [3] was 781 nM and the Activity (HCT-116) was “Dose-dependent effect”. For the same compound, the Activity (MCF7 [4]) was “Dose-dependent effect”, the IC50 (MCF7 [4]) was 310 nM and the Activity (MCF7 [19]) was “Active”.

For `CC(C)c1n[nH]c2c(NCc3ccc(-c4ccccn4)cc3)nc(N3CCSCC3)nc12`, the IC50 [1] was 61 nM, the IC50 [2] was 873 nM and the IC50 (K562) was 589 nM. The IC50 [3] was 940 nM and the IC50 (MCF7 [4]) was 530 nM.
